{
  "source": "paper PMC6318120",
  "about": "(Cellular and molecular life sciences : CMLS, 2017)",
  "key": {"[1]": {"system": "Cx43-hemichannels in primary bovine corneal endothelial cells (BCECs)", "settings": "cited from earlier work"}, "Cx43-hemichannels": {"system": "Cx43-hemichannels", "settings": "cited from earlier work; for effect on Cx43-hemichannel inhibition by high [Ca2+]i: 1 μM [Ca2+]i"}, "Cx43 gap junctions": {"system": "Cx43 gap junctions", "settings": "cited from earlier work"}, "[2]": {"system": "native HeLa cells, which lack endogenous Cx43 expression", "test": "Whole-cell patch clamp recording in native HeLa cells", "assay_type": "cell-based, human", "settings": "peptide 100 μM; voltage steps -30 to +60 mV; Supplementary Fig. 1", "how_it_was_run": "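Whole-cell patch clamp was done on untransfected HeLa cells. The CsCl/EGTA/TEA pipette solution (pH 7.2) was set to 1 µM free Ca2+ and delivered test peptide (100 µM). Steps ran from −30 to +60 mV for 30 s, acquired at 4 kHz and filtered at 1 kHz.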"}, "[3]": {"system": "Cx43-hemichannels in HeLa cells overexpressing Cx43", "test": "Whole-cell patch clamp recording of unitary Cx43-hemichannel currents", "assay_type": "cell-based, human", "settings": "peptide 100 μM via patch pipette"}, "Cx43^M242 hemichannels": {"system": "Cx43^M242 hemichannels", "test": "ATP release from HeLa cells transiently expressing CT-truncated Cx43^M242", "assay_type": "cell-based, human", "settings": "peptide 100 μM; Fig. 6b", "how_it_was_run": "(§1)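 HeLa cells were transiently transfected with the truncated Cx43 construct; empty-vector-transfected cells gave background release. Cells were triggered with 2 µM A23187 while exposed to vehicle or TAT-linked test peptides (100 µM). Extracellular ATP was measured by luciferin–luciferase and normalised to baseline from separate cultures in standard HBSS-HEPES. At least four independent measurements.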"}, "[4]": {"system": "Cx43^ΔGap19M242-based hemichannels", "test": "ATP release from HeLa cells transiently expressing Cx43^ΔGap19M242", "assay_type": "cell-based, human", "settings": "peptide 100 μM; 2 μM A23187; n = 4; Fig. 7a", "how_it_was_run": "as §1"}},
  "data": [
    {"molecule": "Cc1ccc2c(c1)C(=O)C1(O)CCN(c3ccccc3)C1=N2", "note": "(single isomer, unassigned; (-)) [(−)-blebbistatin]", "values": [
      {"measurement": "effect on thrombin-induced inhibition of Cx43-hemichannels in BCECs", "setting": "[1]; thrombin-treated BCECs", "value": "could be alleviated"},
      {"measurement": "effect on Cx43-hemichannel inhibition by high [Ca2+]i", "setting": "Cx43-hemichannels", "value": "prevented the Cx43-hemichannel inhibition by high [Ca^2+]i"}
    ]},
    {"molecule": "Gap19: nine amino acid sequence of L2, selective Cx43-hemichannel inhibitor (KQIEIKKFK; UniProt P17302 128-136, looked up, fragment)", "values": [
      {"measurement": "effect on Cx43 gap junctions", "setting": "Cx43 gap junctions", "value": "not affecting Cx43 gap junctions"},
      {"measurement": "effect on opening of Cx43-hemichannels", "setting": "Cx43-hemichannels", "value": "inhibit the opening of Cx43-hemichannels"}
    ]},
    {"molecule": "SPTAPLSPMSPPG [SH3]", "values": [
      {"measurement": "unitary current activity in native HeLa cells at 1 μM [Ca2+]i", "setting": "[2]", "value": "did not elicit any changes"},
      {"measurement": "membrane charge transfer (Qm) summary at 1 μM [Ca2+]i", "setting": "[3]; current traces integrated over time, Fig. 4j", "value": "remove hemichannel inhibition"},
      {"measurement": "effect on hemichannel opening activity at 50 nM [Ca2+]i", "setting": "[3]; voltage steps -30 to +60 mV, 30 s, Fig. 4b, c", "value": "did not affect"},
      {"measurement": "effect on inhibition of Cx43-hemichannel currents by 1 μM [Ca2+]i", "setting": "[3]; voltage steps -30 to +60 mV, 30 s, Fig. 4g-i", "value": "completely prevented the inhibition"}
    ]},
    {"molecule": "YGRKKRRORRRDGANVDMHLKQTFTKKFKYGTFFHGK [TAT-L2]", "values": [
      {"measurement": "effect of TAT-L2 pre-treatment on the active area in BCECs", "setting": "[1]; pre-treatment of BCECs", "value": "severely reduced"},
      {"measurement": "effect on Cx43 gap junctions", "setting": "Cx43 gap junctions", "value": "but not Cx43 gap junctions"},
      {"measurement": "effect on opening of Cx43-hemichannels", "setting": "Cx43-hemichannels", "value": "inhibited the opening of Cx43-hemichannels"}
    ]},
    {"molecule": "YGRKKRRQRRRSRPRPDDLFI [TAT-CT9]", "values": [
      {"measurement": "restoration of ATP release of Cx43^M242 hemichannels in response to 2 μM A23187", "setting": "Cx43^M242 hemichannels", "value": "can restore the activity"},
      {"measurement": "restoration of the thrombin-reduced active area in BCECs", "setting": "[1]; thrombin-treated BCECs", "value": "could restore the thrombin-reduced active area"},
      {"measurement": "effect on Cx43-hemichannel inhibition by high [Ca2+]i", "setting": "Cx43-hemichannels", "value": "prevented the Cx43-hemichannel inhibition by high [Ca^2+]i"},
      {"measurement": "restoration of the activity of Cx43^M239-based hemichannels", "setting": "Cx43-hemichannels; cell-permeant synthetic peptide", "value": "can be restored"}
    ]},
    {"molecule": "YGRKKRRQRRRSSPTAPLSPMSPPG [TAT-SH3]", "values": [
      {"measurement": "restoration of ATP release of Cx43^M242 hemichannels in response to 2 μM A23187", "setting": "Cx43^M242 hemichannels", "value": "restored the ATP release properties"},
      {"measurement": "restoration of ATP release through Cx43^ΔGap19M242-based hemichannels", "setting": "[4]", "value": "could not be restored"}
    ]},
    {"molecule": "thrombin", "values": [
      {"measurement": "effect of thrombin pre-treatment on the active area in BCECs", "setting": "[1]; pre-treatment of BCECs", "value": "strongly reduced"}
    ]}
  ]
}
